UCH37 DUB inh: inhibitors of human deubiquitinating enzyme UCH37; Q9Y5K5; purified proteasome/UCH37, Ub-AMC cleavage fluorescence; inhibition, % (test concentration not listed); 330,000 tested, 0.33% active; AID 588478;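 active = mean inhibition over replicate wells above about 20%, limit read from the data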;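 note: 0% = compound-free wells with enzyme and 100% = wells lacking proteasome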
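Assay system: Proteasome-bound UCH37. Buffer or medium: pH 7.4 Tris-HCl (50 mM) with ovalbumin, ATP-MgCl2, DTT. Incubation: 30 min preincubation with enzyme, 25 min cleavage at room temperature. Measured by: fluorescence, ex 355 nm, em 460 nm. Read-out basis: percent inhibition. Control set: wells without proteasome as full block, compound-free enzyme plus substrate as uninhibited.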
Fh CTSL1 inh: counter-screen for PFM18AAP inhibitors: inhibitors of F. hepatica cathepsin L1; recombinant F. hepatica cathepsin L1, Z-Leu-Arg-MCA fluorescence; inhibition, % at 5.96 µM; 300,000 tested, 0.49% active;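 active = inhibition above the mean of all tested compounds plus 3 SD, set per screening campaign, cut at about 17% in these data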;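 note: 0% = plate median of test compound wells and 100% = 1 µM Z-Phe-Ala-diazomethylketone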
HKDC1 inhibitor: inhibitors of human hexokinase HKDC1 | Q2TB90 | recombinant HKDC1, G6PDH/diaphorase resazurin coupled fluorescence | inhibition, % at 20 µM | 340,000 tested, 0.16% active;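 active = inhibition above about 35% when tested at 20 µM, limit read from the data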;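 note: plate controls were DMSO wells with enzyme for no effect and DMSO wells lacking enzyme for full effect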
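Material: recombinant HKDC1 hexokinase; Amount: HKDC1 at 5 µg/mL; Medium: Tris pH 8.0 buffer with MgCl2, Tween-20, BSA, BME; Schedule: 90 min reaction incubation at room temperature, dark; Technique: coupled resazurin fluorescence, excitation 525 nm, emission 613 nm.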
PAD4 inh: inhibitors of human PAD4; Q9UM07; inhibition, % at 6.36 µM; 330,000 tested, 0.41% active; recombinant PAD4, RCA probe fluorescence polarization;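 active = percent inhibition above a cutoff equal to the mean of all tested compounds plus 3 SD, cut at about 15% in these data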;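 note: 0% = PAD4 with RCA probe and DMSO and 100% = probe without PAD4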
GSTO1 inh: GSTO1 inhibition, counter-screen for RBBP9 inhibitors; inhibition, % at 5.96 µM; 300,000 tested, 1.1% active; recombinant GSTO1, activity-based probe fluorescence polarization; AID 1974; P78417;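 active = inhibition above the campaign mean inhibition plus 3 SD, cut at about 35% in these data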;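 note: 0% = GSTO1-1 with DMSO and 100% = wells lacking GSTO1-1 enzyme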
Target sequence (P78417 whole entry, looked up): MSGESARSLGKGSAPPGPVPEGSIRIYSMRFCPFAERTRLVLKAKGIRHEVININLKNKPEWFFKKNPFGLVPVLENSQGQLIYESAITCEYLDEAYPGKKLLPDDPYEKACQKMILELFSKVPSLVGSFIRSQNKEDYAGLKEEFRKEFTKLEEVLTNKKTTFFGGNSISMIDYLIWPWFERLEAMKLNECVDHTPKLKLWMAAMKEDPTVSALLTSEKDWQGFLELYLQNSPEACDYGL
TDP2 absorb: TDP2 (human) inhibition, absorbance primary screen. 370,000 tested, 0.34% active. AID 720702. inhibition, % at 12.8 µM. recombinant TDP2, T5PNP hydrolysis, p-nitrophenol absorbance 415 nm;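 active = inhibition above the mean of all tested compounds plus 3 SD, set per campaign, cut at about 25% in these data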;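 note: 0% = DMSO with enzyme and 100% = buffer with substrate but no TDP2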
Target sequence (O95551 whole entry, looked up): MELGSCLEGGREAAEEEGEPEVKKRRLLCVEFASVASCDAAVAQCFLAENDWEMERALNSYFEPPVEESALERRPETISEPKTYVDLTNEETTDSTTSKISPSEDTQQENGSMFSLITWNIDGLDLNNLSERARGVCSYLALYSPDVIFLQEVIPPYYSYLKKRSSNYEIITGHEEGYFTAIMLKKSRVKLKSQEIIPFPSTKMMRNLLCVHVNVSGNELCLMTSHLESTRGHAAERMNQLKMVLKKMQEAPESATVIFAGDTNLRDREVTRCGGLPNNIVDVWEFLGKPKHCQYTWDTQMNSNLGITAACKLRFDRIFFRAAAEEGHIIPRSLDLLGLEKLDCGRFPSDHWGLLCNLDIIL
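System: recombinant human TDP2 / Amount: 120 nM TDP2 per well / Also added: 5 mM T5PNP chromogenic substrate / Doses: 12.8 µM single point, 1% DMSO / Incubation: 2 h at 37 °C / Detection: p-Nitrophenol epi absorbance / Evaluation: % inhibition relative to enzyme-containing and enzyme-free wells / Repeats: singlicate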
HKDC1 act conf: HKDC1 (human) activation, single-dose confirmed | shares compounds with HKDC1 inhibitor | inhibition, % at 20 µM | AID 504708 | 740 tested, 14% active | recombinant HKDC1, G6PDH/diaphorase resazurin fluorescence; stronger effect = lower value;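 active = inhibition at or below a set negative limit, negative inhibition meaning the enzyme was activated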
Numbers without * were called inactive; . = no result shown. Hits are enriched below; roughly 1.6% of the tested compounds scored in any of these assays.

SMILES | UCH37 DUB inh | Fh CTSL1 inh | HKDC1 inhibitor | PAD4 inh | GSTO1 inh | TDP2 absorb | HKDC1 act conf
CCOc1ccc2nc(N=Cc3nc(-c4ccccc4)oc3O)sc2c1 | -1 | . | . | . | . | . | .
O=C(N/N=C/c1ccc(O)cc1O)/C(=C/c1ccccc1)CCO | . | 2 | -40 | -1 | 9 | -3 | -19
COc1cccc2c1C(=O)c1c(O)c3c(c(O)c1C2=O)C[C@@](O)(C(=O)CO)C[C@@H]3OC1CC(N)C(O)C(C)O1 (some centres undefined) | . | . | 25 | . | . | 5 | .
O=C1C=CC2(C=C1)O[C@H](Cc1ccccc1)[C@@H](Cc1ccccc1)O2 | . | . | 38* | . | . | -6 | 3
Cc1cc(C)n(Cc2ccc(C(=O)N/N=C/c3ccc(-c4ccc([N+](=O)[O-])cc4)o3)o2)n1 | . | -1 | 66* | -7 | 36* | -17 | 31
Cc1ccc(-c2nc(NC(=O)CSc3cc(C)c4ccccc4n3)ns2)cc1 | 6 | -1 | 57* | -1 | -1 | 4 | -2
NC(=S)N/N=C/c1ccc(Br)o1 | . | 17* | -55 | 0 | 9 | 11 | -10
CC1(OC(=O)CCc2ccccc2)C(=O)C=C2C=C(c3ccc(C#N)cc3)N(Cc3ccccc3)C=C2C1=O (centres undefined) | 2 | 2 | 36* | -17 | 28 | -6 | -9
Cc1cc(C)n2cc(CSc3nnc(-c4ccccc4)c(-c4ccccc4)n3)nc2n1 | 3 | . | 38* | . | . | 7 | 38
COc1cc(C=NNC(=O)c2cccc(Cl)c2)ccc1Oc1ccc([N+](=O)[O-])cn1 | 3 | . | . | . | . | . | .
NS(=O)(=O)c1ccc(-c2ccc(C=NNC(=O)c3ccc([N+](=O)[O-])cc3)o2)cc1 | 0 | . | . | . | . | . | .
Cc1cc2ncn(N=Cc3cc(Br)ccc3O)c2cc1C | 4 | . | . | . | . | . | .
COc1ccc(NC(=O)CSc2ccc(-c3ccco3)nn2)cc1OC | -2 | 0 | 43* | 0 | 4 | 19 | 44
Cc1cc(N(CCO)CCO)ccc1N=Nc1cc(F)ccc1F | 6 | 8 | 0 | -3 | 5 | -2 | .
Cc1cc(/C=C2/NC(=O)NC2=O)c(C)n1-c1ccccn1 | 10 | 2 | -2 | 4 | -1 | -6 | .
Cc1nc2c3cc(F)ccc3n(Cc3ccccc3)c2s1 | 6 | -1 | -60 | -8 | 2 | -1 | -61*
Cn1c2ccccc2c(=O)c2c(=O)n(-c3ccc(F)cc3)c(-c3cccs3)nc21 | -5 | -1 | 68* | 3 | -1 | 4 | 66
O=c1c2ccccc2nc2n1CCC2 | 12 | 0 | 82* | 6 | 4 | 9 | 67
Cc1cccc(C)c1Nc1nnc(SCc2cn3cccc(C)c3n2)s1 | 4 | -5 | 34 | -1 | -4 | 1 | 54
COc1ccc(C(=O)c2coc3c2C(=O)C(=O)c2ccccc2-3)cc1 | 11 | -3 | 61* | -11 | 24 | 15 | 45
CCOc1ccc(C(=O)COC(=O)CNC(=O)C2CCCCC2)cc1 | -1 | . | 6 | 4 | . | 4 | .
O=C(Nc1ccc(Nc2ccncc2)cc1)c1ccc(Nc2ccnc3ccc([N+](=O)[O-])cc23)cc1 | 2 | . | 44* | . | . | 8 | -7
CC(=O)Oc1ccc(C=NNS(=O)(=O)c2ccccc2)cc1 | 5 | . | . | . | . | . | .
Nc1nc(-c2cccc(Br)c2)cs1 | 5 | -6 | -65 | 2 | 2 | 8 | -41*
CC(C)NC(=O)Cn1nc(C(F)(F)F)c2c1CCC2 | 5 | 3 | -1 | 1 | 7 | -7 | .
SMILES | UCH37 DUB inh | Fh CTSL1 inh | HKDC1 inhibitor | PAD4 inh | GSTO1 inh | TDP2 absorb | HKDC1 act conf
COc1ccc(C=NNC(=O)c2c(C)nnn2-c2nonc2N)cc1OC | -23 | . | . | . | . | . | .
C=CCn1cnc2c(c1=O)c1nc3ccccc3nc1n2N=Cc1cccc(OC)c1OC | -14 | . | . | . | . | . | .
Fc1ccccc1N=C1NN=C(c2ccccc2)CS1 | 4 | 1 | -82 | -11 | -13 | 4 | -53*
CN(C)C(=O)/C(C#N)=C\c1cc(Br)c(Sc2ccc(Cl)cc2)o1 | -3 | 2 | 35* | 2 | 16 | . | 14
Cn1c2ccccc2c(=O)c2c(=O)n(-c3ccccc3)c(-c3ccc(C(C)(C)C)cc3)nc21 | 6 | 5 | 26 | 0 | -4 | 4 | .
COc1cc(N(C)C)ccc1C=c1c2ccccc2n2c1cc(-c1ccccc1)[n+]2C | . | . | 41* | . | . | 10 | 37
COc1ccc2c(c1)CCc1c(C(=O)N3CCCc4ccccc43)noc1-2 | 0 | 3 | 38* | -2 | -52 | 3 | -26
COC(=O)[C@]1(C)N[C@H](CN(C)C(=O)Nc2ccc(F)cc2)[C@@H]2C(=O)N(C)C(=O)[C@@H]21 | 0 | . | -3 | -1 | . | 1 | .
Cc1cc(C(=O)N=Nc2c(O)n(C(C)C)c3ccccc23)n[nH]1 | 10 | 4 | 40* | -2 | -1 | -2 | 34
Cn1ccc(C(=O)NN=Cc2cccnc2)n1 | 2 | . | . | . | . | . | .
O=C(O)c1cc(O)c2c(c1)C(=O)c1cccc(O)c1C2=O | . | 0 | 40* | -3 | 50* | 0 | -2
COc1ccccc1N(C)S(=O)(=O)c1ccc(Cl)c(C(=O)NCC2(N(C)C)CCCCC2)c1 | 4 | 6 | 42* | 1 | 2 | 7 | -28
COC(=O)NN=Cc1ccc(-c2ccc(Cl)cc2Cl)o1 | 3 | . | . | . | . | . | .
CCN(c1ccccc1)S(=O)(=O)c1ccc2ccccc2c1 | 4 | -6 | -2 | -6 | -2 | 4 | .
Cc1n[nH]c(=O)c2c(NC(=O)CSc3nnc(C4CC4)n3C)oc(C)c12 | 5 | -1 | 40* | 9 | 5 | 0 | -14
S=c1[nH]nc(-c2ccc(Cl)cc2)n1N=Cc1cccs1 | 7 | . | . | . | . | . | .
Cc1nc2c(c(=O)c3ccccc3n2C)c(=O)n1-c1ccccc1 | 7 | 5 | 51* | 3 | 5 | 4 | 56
Fc1ccc(N=C2NN=C(c3cc(F)ccc3F)CS2)cc1 | 0 | 1 | -218 | -19 | -5 | -1 | -132*
Cc1[nH]c2ccccc2c1C1=CC(=O)C=CC1=O | 1 | . | 58* | . | . | 5 | 53
O=C(Nc1ccc(Cl)c(Cl)c1)Nc1nnc(-c2ccncc2)s1 | -1 | 0 | 41* | 0 | -29 | -2 | -5
O=C(c1cccs1)c1no[n+]([O-])c1C(=O)c1cccs1 | 6 | 12 | 12 | 2 | 15 | . | .
CCN(CC)C(=O)c1ccc(C(=O)c2c(C)cc(C)cc2C)cc1 | 0 | 2 | 39* | 2 | 18 | -11 | -40*
CC1(OC(=O)C2CCCC2)C(=O)C=C2C=C(c3ccsc3)N(c3ccccc3)C=C2C1=O (centres undefined) | 1 | 0 | 23 | -8 | 23 | 6 | .
N#CCCN(C(=O)CSc1ncccn1)c1ccc2c(c1)OCCO2 | 1 | . | -5 | -4 | . | 2 | .

Source: PubChem BioAssay
